The text below walks through data of article PMC10870110 (RSC Advances, 2024).

Each structure is given as a SMILES string.

For experiment [1], the system named is A375 human melanoma cell line. Description: Cytotoxicity by SRB assay on A375 cells. Conditions: read-out: IC50 on A375 cells, 72 h treatment, mean ± SD (n = 3). Format: cell-based. In outline:
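A375 cells kept in DMEM with 10% FBS and 100 U mL−1 penicillin/streptomycin at 37 °C, 5% CO2. Seeded, grown 24 h, then exposed 72 h to test compound at 0.01–100 μM. Fixed in 10% TCA (1 h, 4 °C), stained with 0.4% w/v SRB (10 min, dark), washed with 1% acetic acid, dye dissolved in 10 mM Tris pH 10.5, A540 read.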

The subject of experiment [2] is normal human skin fibroblast cells (HSF). Description: Cytotoxicity by SRB assay on normal HSF cells. It counts as cell-based. As to conditions: for IC50: Homo sapiens, Skin fibroblast, read-out: HSF IC50; for Selectivity index (SI): IC50 of normal cells (HSF)/IC50 of tumor cells (A375). An outline of the steps: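 Normal human skin fibroblasts (HSF) grown in DMEM/10% FBS/penicillin-streptomycin, 37 °C, 5% CO2. Plated 24 h, then 72 h with test compound at 0.01–100 μM. TCA fixation, SRB staining, 10 mM Tris pH 10.5 solubilisation, absorbance at 540 nm. IC50 by Emax curve fit, mean ± SD. Selectivity index = IC50 in HSF / IC50 in A375.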
In general terms: Sulforhodamine B stains cellular protein and so reports cell mass.

The subject of experiment [3] is A375 cells. Kind of experiment: Cell cycle analysis by DNA flow cytometry. Format: cell-based, human. As to conditions: A375, 48 h treatment.
In experiment [4] the test system is A375 cells. Kind of experiment: Scratch wound healing assay. It counts as cell-based, human. As to conditions: 4j at 0.5 μM. In outline:
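Confluent A375 monolayers (1 × 10^5 cells/well seeding) scored with a pipette tip to give one straight cell-free line, PBS-rinsed, then exposed to test compound. Gap imaged at ×100 at 0, 24, 48 and 72 h; horizontal wound width measured. Closure % = 100 − (Wt/W0 × 100). Triplicates, mean ± SD; ANOVA with Tukey post-hoc, P < 0.05.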

The next experiment has as its target BRAF^V600E (Homo sapiens, UniProt P15056, V600E). Kind of experiment: BRAF^V600E inhibition assay. It counts as cell-based.
For a further experiment, the target named is VEGFR-2 (Homo sapiens, UniProt P35968). Kind of experiment: VEGFR-2 inhibition assay. Format: cell-based.
Experiment [5] concerns A375 cells. Description: Annexin V-FITC/PI apoptosis assay. Format: cell-based, human. As to conditions: A375, IC50 concentration, 48 h.

Chain of BRAF^V600E (P15056 whole entry V600E): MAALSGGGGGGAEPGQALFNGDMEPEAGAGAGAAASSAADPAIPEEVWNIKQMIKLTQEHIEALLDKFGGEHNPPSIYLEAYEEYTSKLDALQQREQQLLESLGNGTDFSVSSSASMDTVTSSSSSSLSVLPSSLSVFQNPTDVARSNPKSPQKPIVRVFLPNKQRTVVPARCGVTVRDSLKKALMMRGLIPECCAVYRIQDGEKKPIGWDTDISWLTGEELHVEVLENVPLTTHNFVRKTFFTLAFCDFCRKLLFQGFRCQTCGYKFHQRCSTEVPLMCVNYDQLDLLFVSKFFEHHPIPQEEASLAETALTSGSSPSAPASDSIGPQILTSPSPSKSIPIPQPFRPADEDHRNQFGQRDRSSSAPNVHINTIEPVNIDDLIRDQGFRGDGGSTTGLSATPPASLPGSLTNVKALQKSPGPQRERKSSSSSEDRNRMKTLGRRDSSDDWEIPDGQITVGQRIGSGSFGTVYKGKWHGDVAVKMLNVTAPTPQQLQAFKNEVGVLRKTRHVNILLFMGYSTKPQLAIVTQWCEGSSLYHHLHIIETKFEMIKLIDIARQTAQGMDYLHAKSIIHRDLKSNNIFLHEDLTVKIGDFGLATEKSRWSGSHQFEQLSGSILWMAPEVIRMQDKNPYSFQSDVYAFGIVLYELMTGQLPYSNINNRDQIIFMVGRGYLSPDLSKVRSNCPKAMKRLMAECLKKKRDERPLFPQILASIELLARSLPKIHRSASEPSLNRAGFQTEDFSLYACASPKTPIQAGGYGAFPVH
Chain of VEGFR-2 (P35968 20-1356): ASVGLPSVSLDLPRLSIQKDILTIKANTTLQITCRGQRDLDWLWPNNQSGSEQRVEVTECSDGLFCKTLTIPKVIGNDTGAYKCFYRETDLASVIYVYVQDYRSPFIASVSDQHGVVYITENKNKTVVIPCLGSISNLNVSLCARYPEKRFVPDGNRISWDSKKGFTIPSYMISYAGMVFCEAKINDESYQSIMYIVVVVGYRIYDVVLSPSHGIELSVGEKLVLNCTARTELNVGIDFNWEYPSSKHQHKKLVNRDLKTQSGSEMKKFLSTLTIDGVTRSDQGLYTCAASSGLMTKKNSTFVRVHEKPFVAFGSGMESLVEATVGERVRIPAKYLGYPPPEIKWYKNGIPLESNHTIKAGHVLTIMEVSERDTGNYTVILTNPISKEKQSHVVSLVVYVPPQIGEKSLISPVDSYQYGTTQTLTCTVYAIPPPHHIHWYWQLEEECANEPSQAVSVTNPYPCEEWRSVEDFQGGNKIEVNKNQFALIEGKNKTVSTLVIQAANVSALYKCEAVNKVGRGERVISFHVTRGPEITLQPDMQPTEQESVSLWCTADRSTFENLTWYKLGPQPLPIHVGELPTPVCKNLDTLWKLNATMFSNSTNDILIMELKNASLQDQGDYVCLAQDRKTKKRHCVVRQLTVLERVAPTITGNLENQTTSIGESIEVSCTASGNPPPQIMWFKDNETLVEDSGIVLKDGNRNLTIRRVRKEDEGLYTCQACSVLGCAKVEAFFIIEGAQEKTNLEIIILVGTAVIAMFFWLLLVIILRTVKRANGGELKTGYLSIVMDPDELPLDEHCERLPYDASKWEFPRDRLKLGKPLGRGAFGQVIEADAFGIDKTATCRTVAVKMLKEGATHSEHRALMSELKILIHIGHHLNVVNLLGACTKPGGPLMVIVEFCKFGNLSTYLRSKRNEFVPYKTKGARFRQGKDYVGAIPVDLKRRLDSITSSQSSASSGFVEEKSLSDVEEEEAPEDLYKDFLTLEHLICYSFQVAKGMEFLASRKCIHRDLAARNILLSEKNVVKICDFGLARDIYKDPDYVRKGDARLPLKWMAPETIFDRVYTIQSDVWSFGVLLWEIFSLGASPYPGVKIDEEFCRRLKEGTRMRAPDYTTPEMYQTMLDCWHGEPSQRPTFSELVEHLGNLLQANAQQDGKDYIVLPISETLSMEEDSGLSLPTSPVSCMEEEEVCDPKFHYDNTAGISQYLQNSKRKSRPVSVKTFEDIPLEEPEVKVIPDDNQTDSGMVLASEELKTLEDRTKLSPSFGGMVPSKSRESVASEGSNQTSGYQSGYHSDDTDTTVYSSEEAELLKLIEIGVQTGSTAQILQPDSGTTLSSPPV

As for `O=C1C(n2nc(-c3c(O)c4ccccc4oc3=O)cc2-c2ccc(F)cc2)c2ccccc2N1Cc1ccccc1` (stereo not shown) [Compound 4c, 1-Benzyl-3-(5-(4-fluorophenyl)-3-(4-hydroxy-2-oxo-2H-chromen-3-yl)-1H-pyrazol-1-yl) indolin-2-one], in experiment [1], the IC50 was 4.6 ± 0.32 µM.

On to `O=C1C(n2nc(-c3c(O)c4ccccc4oc3=O)cc2-c2ccc(F)cc2)c2cc(Cl)ccc2N1Cc1ccccc1` (stereo not shown) [Compound 4f, 1-Benzyl-5-chloro-3-(5-(4-fluorophenyl)-3-(4-hydroxy-2-oxo-2H-chromen-3-yl)-1H-pyrazol-1-yl) indolin-2-one], for which, in experiment [2], the half-maximal inhibitory concentration (IC50) amounted to 4.18 ± 0.25 µM and the “Selectivity index (SI)” value was found to be 3.6. Moreover, in experiment [1], the IC50 is 1.11 ± 0.02 µM.

Consider `O=C1C(n2nc(-c3c(O)c4ccccc4oc3=O)cc2-c2ccc(F)cc2)c2cc(Br)ccc2N1Cc1ccccc1` (stereo not shown) [Compound 4i, 1-Benzyl-5-bromo-3-(5-(4-fluorophenyl)-3-(4-hydroxy-2-oxo-2H-chromen-3-yl)-1H-pyrazol-1-yl)indolin-2-one], for which, in experiment [2], the IC50 amounted to 3.26 ± 0.29 µM and the “Selectivity index (SI)” value is on record as 2.5.

As for `O=C1Nc2ccc(OC(F)(F)F)cc2C1n1nc(-c2c(O)c3ccccc3oc2=O)cc1-c1ccc(F)cc1` (stereo not shown) [Compound 4j, 3-(5-(4-Fluorophenyl)-3-(4-hydroxy-2-oxo-2H-chromen-3-yl)-1H-pyrazol-1-yl)-5 (trifluoromethoxy) indolin-2-one], in the experiment with A375 cells [3], the “cell percentage in the G2/M phase” value is given as 16.00%, the “cell percentage of the S phase” value turned out to be 9.86%, the “cell population of the G0/G1-phase” value is given as 74.14% and the “cell population of the pre-G phase” value was determined as 1.88%. Besides, the scratch closure in the experiment on A375 cells [4] (A375, 24 h) is 14.28%. The same molecule had a scratch closure in the experiment with A375 cells [4] (A375, 48 h) of 17.57%. In the experiment on A375 cells [4] (A375, 72 h), this molecule came in with a scratch closure of 35.16%. Moreover, the “fold more active than the reference sorafenib (BRAF^V600E inhibition)” value at BRAF^V600E was 2 fold. In addition, at BRAF^V600E (BRAF^V600E IC50, A375 cells, 24 h exposure, ELISA), the IC50 is 1030 nM. At VEGFR-2, this molecule yielded an IC50 of 640 ± 80 nM. In the experiment with A375 cells [5], the “early apoptosis (Q2-4)” value stood at 6.07%, the “late apoptosis (Q2-2)” value is listed as 2.3% and the “necrotic cell death (Q2-1)” value worked out at 2.52%. Also, the total cell death in the experiment on A375 cells [5] (apoptosis plus necrosis) is listed as around 10.22%. In addition, in experiment [2], the IC50 amounted to 9.58 ± 0.73 µM and the “Selectivity index (SI)” value came to 9.9.

Take `O=C1C(n2nc(-c3c(O)c4ccccc4oc3=O)cc2-c2ccc(Cl)cc2)c2ccccc2N1Cc1ccccc1` (stereo not shown) [Compound 5c, 1-Benzyl-3-(5-(4-chlorophenyl)-3-(4-hydroxy-2-oxo-2H-chromen-3-yl)-1H-pyrazol-1-yl)indolin-2-one]: the IC50 in experiment [1] is 3.8 ± 0.22 µM.

As to `O=C1C(n2nc(-c3c(O)c4ccccc4oc3=O)cc2-c2ccc(Cl)cc2)c2cc(Cl)ccc2N1Cc1ccccc1` (stereo not shown) [Compound 5f, 1-Benzyl-5-chloro-3-(5-(4-chlorophenyl)-3-(4-hydroxy-2-oxo-2H-chromen-3-yl)-1H-pyrazol-1-yl)indolin-2-one], in experiment [2], the IC50 is 3.59 ± 0.32 µM and the “Selectivity index (SI)” value worked out at 3.3.

As for `O=C1C(n2nc(-c3c(O)c4ccccc4oc3=O)cc2-c2ccc(Cl)cc2)c2cc(Br)ccc2N1Cc1ccccc1` (stereo not shown) [Compound 5i, 1-Benzyl-5-bromo-3-(5-(4-chlorophenyl)-3-(4-hydroxy-2-oxo-2H-chromen-3-yl)-1H-pyrazol-1-yl)indolin-2-one], in experiment [2], the concentration for half-maximal inhibition (IC50) amounted to 3.63 ± 0.76 µM and the “Selectivity index (SI)” value is 3.5.

Take `CNC(=O)c1cc(Oc2ccc(NC(=O)Nc3ccc(Cl)c(C(F)(F)F)c3)cc2)ccn1` [Sorafenib, reference compound]: the “cell percentage in the G2/M phase” value with A375 cells [3] is reported as 23.02%. Also, the “cell population of the G0/G1-phase” value in the experiment with A375 cells [3] is 60.43%. Besides, the “cell population of the pre-G phase” value in the experiment with A375 cells [3] stood at 22.88%. For the same molecule, the scratch closure with A375 cells [4] (A375, 24 h) turned out to be 9.15%; in the experiment on A375 cells [4] (A375, 48 h) it was 12.07%; with A375 cells [4] (A375, 72 h), 24.17%. This molecule showed an apoptotic cell death with A375 cells [5] of 9.6%.

As usually defined, the IC50 is the concentration at which inhibition is half-maximal.
